Laboratory results reported in ChEMBL document CHEMBL1127389, “Synthesis and biological activity of 2-hydroxy and 2-alkoxy analogs of 1 alpha,25-dihydroxy-19-norvitamin D3” (1994).
Values joined by “and” are separate entries in the source; they are usually repeats but may differ in a detail not shown here. Equal values may be shown once.

Legend:
Rattus norvegicus [1] = species on record: Rattus norvegicus; assay: Tested in the vitamin D-deficient rat for the ability to support intestinal absorption of calcium with compound concentration 130 (pmol/d/7 days) expressed as Serum/Mucosal ratio; type: functional
Rattus norvegicus [2] = species on record: Rattus norvegicus; assay: Tested in the vitamin D-deficient rat for the ability to support intestinal absorption of calcium with compound concentration 260 (pmol/d/7 days) expressed as Serum/Mucosal ratio; type: functional
In short: (§1)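 Vitamin D-deficient Holtzman weanling rats were kept 1 week on a 0.47% Ca diet, then on a 0.02% Ca diet. They were given intraperitoneal injections daily for 7 days in 0.1 mL of 95:5 propylene glycol/ethanol, with vehicle controls, and killed 24 h after the last dose. Transport was measured by everted sac of the proximal 10 cm of intestine, as the ratio of sac Ca to final medium Ca (S/M). Groups had at least 6 rats; Student's t-test.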

Rattus norvegicus [3] = species on record: Rattus norvegicus; assay: Tested in the vitamin D-deficient rat for the ability to support intestinal absorption of calcium with compound concentration 325 (pmol/d/7 days) expressed as Serum/Mucosal ratio; type: functional
Rattus norvegicus [4] = species on record: Rattus norvegicus; assay: Tested in the vitamin D-deficient rat for the ability to support intestinal absorption of calcium with compound concentration 65 (pmol/d/7 days) expressed as Serum/Mucosal ratio; type: functional
Rattus norvegicus [5] = species on record: Rattus norvegicus; assay: Bone calcium-mobilizing activity with compound concentration 325 (pmol/d/7 days); type: functional, organism-based; set-up: unit not given here
In short: (§2)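 Holtzman weanling rats were fed a vitamin D-deficient diet with 0.47% Ca for 1 week, then a 0.02% Ca diet. They received daily intraperitoneal doses in 0.1 mL of 95:5 propylene glycol/ethanol for 7 days; controls got vehicle. Rats were killed 24 h after the last dose. Serum Ca was measured by automatic calcium titrator; on this diet, the rise in serum Ca is taken as bone Ca mobilization. At least 6 rats/group; Student's t-test.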

Rattus norvegicus [6] = species on record: Rattus norvegicus; assay: Bone calcium-mobilizing activity with compound concentration 260 (pmol/d/7 days); type: functional, organism-based; in short: as §2
Rattus norvegicus [7] = species on record: Rattus norvegicus; assay: tested in the vitamin D-deficient rat for the ability to support intestinal absorption of calcium with compound concentration 325 (pmol/d/7 days) expressed as Serum/Mucosal ratio; type: functional; in short: as §1
Rattus norvegicus [8] = species on record: Rattus norvegicus; assay: tested in the vitamin D-deficient rat for the ability to support intestinal absorption of calcium with compound concentration 65 (pmol/d/7 days) expressed as Serum/Mucosal ratio; type: functional; in short: as §1
Rattus norvegicus [9] = species on record: Rattus norvegicus; assay: tested in the vitamin D-deficient rat for the ability to support intestinal absorption of calcium with compound concentration 130 (pmol/d/7 days) expressed as Serum/Mucosal ratio; type: functional; in short: as §1
Rattus norvegicus [10] = species on record: Rattus norvegicus; assay: Bone calcium-mobilizing activity with concentration 260 (pmol/d/7 days); type: functional, organism-based; in short: as §2
Rattus norvegicus [11] = species on record: Rattus norvegicus; assay: tested in the vitamin D-deficient rat for the ability to support intestinal absorption of calcium with compound concentration 260 (pmol/d/7 days) expressed as Serum/Mucosal ratio; type: functional; in short: as §1
Rattus norvegicus [12] = species on record: Rattus norvegicus; assay: Bone calcium-mobilizing activity with compound concentration 130 (pmol/d/7 days); type: functional, organism-based; in short: as §2
Rattus norvegicus [13] = species on record: Rattus norvegicus; assay: Bone calcium-mobilizing activity with compound concentration 65 (pmol/d/7 days); type: functional, organism-based; in short: as §2
Rattus norvegicus [14] = species on record: Rattus norvegicus; assay: Bone calcium-mobilizing activity with compoundm concentration 130 (pmol/d/7 days); type: functional, organism-based; in short: as §2

Structure (SMILES): C=C1/C(=C/C=C2/CCCC3(C)C2CCC3[C@H](C)CCCC(C)(C)O)C[C@@H](O)C[C@@H]1O (stereo partly specified)
- Ratio (Rattus norvegicus [1]): 8 and 7.1
- Ratio (Rattus norvegicus [2]): 10.5
- Ratio (Rattus norvegicus [3]): 10.5 and 7.8
- Ratio (Rattus norvegicus [4]): 8.3
- Serum Ca2+ (Rattus norvegicus [5]): 6.8 and 7.1
- Serum Ca2+ (Rattus norvegicus [6]): 5.9

Structure (SMILES): C[C@H](CCCC(C)(C)O)[C@H]1CC[C@H]2/C(=C\C=C3C[C@@H](O)C(O)[C@H](O)C3)CCC[C@]12C (stereo partly specified) [listing 1 of 3 here]
- Ratio (Rattus norvegicus [7]): 10.8
- Ratio (Rattus norvegicus [8]): 5.8

Structure (SMILES): C[C@H](CCCC(C)(C)O)[C@H]1CC[C@H]2/C(=C\C=C3C[C@@H](O)C(O)[C@H](O)C3)CCC[C@]12C (stereo partly specified) [listing 2 of 3 here]
- Ratio (Rattus norvegicus [9]): 5.3
- Ratio (Rattus norvegicus [7]): 5

Structure (SMILES): C[C@H](CCCC(C)(C)O)[C@H]1CC[C@H]2/C(=C/C=C3C[C@@H](O)C(OCc4ccccc4)[C@H](O)C3)CCC[C@]12C (stereo partly specified)
- Ratio (Rattus norvegicus [2]): 11.9
- Serum Ca2+ (Rattus norvegicus [10]): 4.6

Structure (SMILES): C[C@H](CCCC(C)(C)O)[C@H]1CC[C@H]2/C(=C/C=C3C[C@@H](O)C(OCCCO)[C@H](O)C3)CCC[C@]12C (stereo partly specified) [listing 1 of 3 here]
- Ratio (Rattus norvegicus [11]): 5.7

Structure (SMILES): C[C@H](CCCC(C)(C)O)[C@H]1CC[C@H]2/C(=C/C=C3C[C@@H](O)C(OCCCO)[C@H](O)C3)CCC[C@]12C (stereo partly specified) [listing 2 of 3 here]
- Ratio (Rattus norvegicus [9]): 3.5
- Ratio (Rattus norvegicus [7]): 4.3

Structure (SMILES): C[C@H](CCCC(C)(C)O)[C@H]1CC[C@H]2/C(=C/C=C3C[C@@H](O)C(OCCCO)[C@H](O)C3)CCC[C@]12C (stereo partly specified) [listing 3 of 3 here]
- Serum Ca2+ (Rattus norvegicus [12]): 4.9
- Serum Ca2+ (Rattus norvegicus [5]): 5.8
- Serum Ca2+ (Rattus norvegicus [6]): 4.7

Structure (SMILES): C[C@H](CCCC(C)(C)O)[C@H]1CC[C@H]2/C(=C\C=C3C[C@@H](O)C(O)[C@H](O)C3)CCC[C@]12C (stereo partly specified) [listing 3 of 3 here]
- Serum Ca2+ (Rattus norvegicus [5]): 4.2 and 4.1
- Serum Ca2+ (Rattus norvegicus [13]): 4.2
- Serum Ca2+ (Rattus norvegicus [14]): 4.1
